Measured values from publication PMC10412738 (Cell reports, 2023).

How the values were obtained:
Y79 cells [1] = experiment: Cell proliferation; type: cell-based; settings: for growth arrest following SFRP2 silencing, Wnt inhibitors: 1 μM, SFRP2 siRNA
How it was run: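 SFRP2 or control siRNA transfected with Lipofectamine RNAiMAX, then cells given recombinant human SFRP2 at 250 ng/mL or left untreated. Proliferation tracked by IncuCyte live-cell imaging. RB383 were grown in IMDM with 10% FBS, 10 μg/mL insulin and 55 μM β-mercaptoethanol; Y79 in RPMI-1640 with 10% FBS.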

RB383 cells = experiment: Cell proliferation; type: cell-based; settings: for inhibition of proliferation: RB383 cells, 1 μg/mL, IncuCyte
NOS2 RNA in RB383 cells = experiment: NOS2 RNA by qRT-PCR, RB383; type: cell-based; settings: n = 3; for NOS2 RNA induction following SFRP2 silencing: 12 h; for NOS2 RNA induction: RB383 cells, 1 μg/mL, qRT-PCR
[2] = tested on: phosphorylated CREB (phospho-serine 133) in RB383 cells; experiment: Phosphorylated CREB by immunoblotting, RB383; type: cell-based; settings: for phosphorylated CREB induction: RB383 cells, 1 μg/mL, immunoblotting
[3] = tested on: NO production in RB383 cells; experiment: NO production, nitrate/nitrite colorimetric assay, RB383; type: cell-based; settings: n = 3; for NO production following SFRP2 silencing: CM, 12 h; for NO production: RB383 cells, 1 μg/mL, NO in the CM
How it was run: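 Test peptides (12-mer SFRP2 binders from phage display) added to RB383 at 1 μg/mL. At the indicated time points, NO in the conditioned medium was measured by nitrite/nitrate colorimetric assay; n = 3.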

retinoblastoma cells = experiment: Rescue of growth inhibition following SFRP2 silencing; type: cell-based; settings: SFRP2 siRNA
How it was run: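 Retinoblastoma cell lines transfected with SFRP2 or control siRNA (RNAiMAX), then exposed to 5 μM NS-2028 (sGC inhibitor) or 2.5 μM KT5823 (PKG inhibitor), or left untreated. Proliferation measured by IncuCyte live-cell imaging.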

p21 in RB383 cells = experiment: p21 induction following SFRP2 silencing, immunoblotting, RB383; type: cell-based; settings: 1 μM carboxy-PTIO, 5 μM NS-2028, or 2.5 μM KT5823
How it was run: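 In RB383 cells transfected with SFRP2 or control siRNA, treatment was none, 1 μM carboxy-PTIO, 5 μM NS-2028 or 2.5 μM KT5823. p21 protein was then assessed by SDS-PAGE immunoblotting of whole-cell lysate.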

[4] = tested on: NO production in Y79 cells; experiment: NO production, nitrate/nitrite colorimetric assay, Y79; type: cell-based; settings: 2 μM, CM and cell lysate, n = 3
How it was run: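 Y79 retinoblastoma cells were exposed to a small-molecule SFRP inhibitor at 2 μM. At the indicated times, NO production was measured in conditioned medium and in cell lysate by nitrite/nitrate colorimetric assay. n = 3; data given as mean ± SEM.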

SFRP1 = settings: cited from earlier work
[5] = tested on: SFRP2 RNA in retinoblastoma cells; experiment: SFRP2 RNA silencing in retinoblastoma; type: cell-based; settings: n = 3
[6] = tested on: ARPE-19 retinal pigment epithelial cells; experiment: Cell proliferation; type: cell-based, human; settings: 1 μg/mL, IncuCyte
[7] = molecular target: Recombinant human CXADR protein (3336-CX-050, R&D Systems) (human) (UniProt P78310); experiment: MST
Y79 cells [8] = experiment: Ligand-binding assay of SFRP2-FLAG to Y79 cells; settings: anti-FLAG immunoblotting after washing
How it was run: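 C-terminally FLAG-tagged SFRP2 was secreted from transfected 293T cells. It was incubated with Y79 cells previously transfected (Lipofectamine RNAiMAX) with CXADR siRNA or control siRNA. Cells were washed to remove unbound protein and lysed. Whole-cell lysate went to SDS-PAGE and anti-FLAG immunoblotting. CXADR knockdown was confirmed by immunoblotting.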

CXADR = experiment: Co-immunoprecipitation of SFRP2 with endogenous CXADR in 293T cells; type: binding; settings: C-terminally FLAG-tagged SFRP2, 293T cells
How it was run: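 FLAG-tagged constructs (C-terminally FLAG-tagged SFRP2 in pcDNA3) were transfected by calcium phosphate co-precipitation into 293T cells grown in DMEM with 10% fetal bovine serum. Anti-FLAG immunoprecipitation was followed by SDS-PAGE and anti-CXADR immunoblotting for endogenous CXADR.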

[9] = tested on: CXADR-overexpressing Y79 cells; experiment: Cell proliferation of CXADR-overexpressing Y79 cells; type: cell-based; settings: 250 ng/mL recombinant SFRP2
How it was run: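 Y79 cells were infected with pCDH1-puro lentivirus (made in 293T) carrying CXADR cDNA or empty vector, then selected in 5 μg/mL puromycin for 48 h. Expression was checked by anti-CXADR immunoblot. Cells were treated with recombinant SFRP2 at 250 ng/mL or left untreated, and proliferation was monitored by IncuCyte.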

[10] = tested on: NO production in CXADR-overexpressing Y79 cells; experiment: NO production in CXADR-overexpressing Y79 cells; type: cell-based; settings: 250 ng/mL recombinant SFRP2, n = 3
recombinant CXADR = experiment: Microscale thermophoresis of SFRP2-CXADR interaction; type: binding, human; settings: read-out: KD of SFRP2-CXADR interaction, labeled CXADR, PBS/0.005% Tween 20, 30-min incubation at room temperature, Monolith NT.115
How it was run: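 Recombinant human CXADR was fluorescently labelled with the RED-NHS second-generation dye kit. It was mixed with recombinant human SFRP2, incubated, and loaded into capillary chips. KD was derived from microscale thermophoresis affinity analysis.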

With CC(=O)N[C@@H](C(=O)O)C(C)(C)SN=O (racemic) [SNAP] the “retinoblastoma growth, NO donor” value (Y79 cells [1]; concentrations in figure, IncuCyte) was “inhibited retinoblastoma growth in a dose-dependent manner”.

In the case of O=S(=O)(NCCNC/C=C/c1ccc(Br)cc1)c1cccc2cnccc12 [H89], the “growth inhibition following SFRP2 silencing” value (RB383 cells; RB383, 5 μM H89, SFRP2 siRNA) is reported as “abolished”, the “NOS2 RNA induction following SFRP2 silencing” value (NOS2 RNA in RB383 cells; RB383, 5 μM H89, SFRP2 siRNA) is reported as “abolished” and the “CREB phosphorylation following SFRP2 silencing” value ([2]; RB383, 5 μM H89, SFRP2 siRNA, 48 h) is reported as “abolished CREB phosphorylation”. For the same molecule, the “NO production following SFRP2 silencing” value ([3]; RB383, 5 μM H89, SFRP2 siRNA) was “abolished”.

For O=C(CSc1nc2c(c(=O)n1-c1ccccc1)SCC2)Nc1ccc(-c2ccccc2)cn1 [IWP-L6], the “growth arrest following SFRP2 silencing, Wnt inhibitors” value (Y79 cells [1]) was “did not rescue the growth arrest of retinoblastoma cells following SFRP2 silencing”.

For COC(=O)[C@@]1(OC)C[C@H]2O[C@]1(C)n1c3ccccc3c3c4c(c5c6ccccc6n2c5c31)C(=O)N(C)C4 [KT5823], the “growth inhibition following SFRP2 silencing (rescue), PKG inhibitor” value (retinoblastoma cells; 2.5 μM) was “abolished” and the “p21 induction following SFRP2 silencing” value (p21 in RB383 cells) was “abolished”.

For [H]/N=C(/NC)NCCC[C@H](N)C(=O)O [L-NMMA], the “growth inhibition following SFRP2 silencing (rescue), pan-NOS inhibitor” value (retinoblastoma cells; concentrations in figure) was “abolished growth inhibition following SFRP2 silencing”.

For Nc1ncc2c(n1)CC(c1ccco1)CC2=O (stereo not drawn) [NKY80], the “growth inhibition following SFRP2 silencing” value (RB383 cells; RB383, 1 μM NKY80, SFRP2 siRNA) was “abolished”, the “NOS2 RNA induction following SFRP2 silencing” value (NOS2 RNA in RB383 cells; RB383, 1 μM NKY80, SFRP2 siRNA) was “abolished NOS2 induction” and the “NO production following SFRP2 silencing” value ([3]; RB383, 1 μM NKY80, SFRP2 siRNA) was “abolished”.

With O=c1onc2n1-c1cc(Br)ccc1OC2 [NS-2028] the “growth inhibition following SFRP2 silencing (rescue), sGC inhibitor” value (retinoblastoma cells; 5 μM) was “abolished” and the “p21 induction following SFRP2 silencing” value (p21 in RB383 cells) was “abolished”.

In the case of O=S(=O)(NC1CCNCC1)c1cc(S(=O)(=O)c2ccccc2)ccc1C(F)(F)F [WAY-316606], the NO generation [4] is given as “rapidly induces NO generation in retinoblastoma cells”, the inhibition of proliferation (Y79 cells [1]; dose range in figure, IncuCyte) is given as “efficiently inhibited retinoblastoma cell proliferation in a dose-dependent manner” and the “inhibition of SFRP1” value (SFRP1) is given as “potent inhibitor of SFRP1”.

For Oc1nc(-c2ccc(C(F)(F)F)cc2)nc2c1CSCC2 [XAV939], the “growth arrest following SFRP2 silencing, Wnt inhibitors” value (Y79 cells [1]) was “did not rescue the growth arrest of retinoblastoma cells following SFRP2 silencing”.

With CC1(C)N([O])C(c2ccc(C(=O)O)cc2)=[N+]([O-])C1(C)C [carboxy-PTIO] the “growth inhibition following SFRP2 silencing (rescue), NO scavenger” value (retinoblastoma cells; 1 μM, all five retinoblastoma cell lines) was “completely abolished SFRP2 silencing-induced growth inhibition in all five retinoblastoma cell lines”, the “effect on SFRP2 silencing” value [5] was “did not affect SFRP2 silencing” and the “p21 induction following SFRP2 silencing” value (p21 in RB383 cells) was “abolished”.

For HGWASLLNYSWY [peptide II], the inhibition of proliferation (RB383 cells) was “strongly inhibited proliferation of retinoblastoma cells”, the inhibition of proliferation (Y79 cells [1]; 1 μg/mL, IncuCyte) was “strongly inhibited proliferation of retinoblastoma cells” and the “NOS2 RNA induction” value (NOS2 RNA in RB383 cells) was “rapidly induced”. For the same molecule, the “growth of ARPE-19 cells” value [6] was “do not inhibit the growth of retinal pigment epithelial cells”, the “phosphorylated CREB induction” value [2] was “rapidly induced phosphorylated CREB” and the NO production [3] was “rapidly induced”.

For HNPFTFFGPMFY [peptide I], the inhibition of proliferation (RB383 cells) was “strongly inhibited proliferation of retinoblastoma cells”, the inhibition of proliferation (Y79 cells [1]; 1 μg/mL, IncuCyte) was “strongly inhibited proliferation of retinoblastoma cells” and the “NOS2 RNA induction” value (NOS2 RNA in RB383 cells) was “rapidly induced”. For the same molecule, the “growth of ARPE-19 cells” value [6] was “do not inhibit the growth of retinal pigment epithelial cells”, the “phosphorylated CREB induction” value [2] was “rapidly induced phosphorylated CREB” and the NO production [3] was “rapidly induced”.

B1: Recombinant human SFRP2 protein (6838-FR-025, R&D Systems) (ligand)
chain: LFLFGQPDFSYKRSNCKPIPANLQLCHGIEYQNMRLPNLLGHETMKEVLEQAGAWIPLVMKQCHPDTKKFLCSLFAPVCLDDLDETIQPCHSLCVQVKDRCAPVMSAFGFPWPDMLECDRFPQDNDLCIPLASSDHLLPATEEAPKVCEACKNKNDDDNDIMETLCKNDFALKIKVKEITYINRDTKIILETKSKTIYKLNGVSERDLKKSVLWLKDSLQCTCEEMNDINAPYLVMGQKQGGELVITSVKRWQKGQREFKRISRSIRKLQC
In the case of B1, the Kd [7] is reported as 11.9 nM.

B2: SFRP2-FLAG: C-terminally FLAG-tagged SFRP2 produced by transfection in 293T cells (protein)
chain: B1 chain
modifications: left off: FLAG, C-terminal, kept
With B2 the “SFRP2-FLAG binding to Y79 cells” value (Y79 cells [8]) was “bound to Y79 cells, and this binding was abolished by siRNA-mediated silencing of CXADR” and the “co-immunoprecipitation with CXADR” value (CXADR) was “specifically co-immunoprecipitated with CXADR”.

B3: recombinant SFRP2: Recombinant human SFRP2 protein (R&D Systems) (protein)
chain: B1 chain
modifications: left off: FLAG, C-terminal, kept
For B3, the “proliferation of CXADR-overexpressing cells” value [9] was “rescue of proliferation”, the “NO generation in CXADR-overexpressing cells” value [10] was “rapidly abolished” and the Kd (recombinant CXADR) was 11.9 nM.
